Screening results (PubChem)
PDI turbidity – PDI (human) enzyme inhibition. P07237. PDI insulin aggregation turbidity, A650, 90 min. inhibition, % at 10 µM. 0.052% of 350,000 active. AID 588391;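 active = mean inhibition across replicates of 30% or more, whatever share of single replicates reach that level; inconclusive = mean inhibition below 30% while every single replicate reaches 30%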
Target sequence (P07237 whole entry, looked up): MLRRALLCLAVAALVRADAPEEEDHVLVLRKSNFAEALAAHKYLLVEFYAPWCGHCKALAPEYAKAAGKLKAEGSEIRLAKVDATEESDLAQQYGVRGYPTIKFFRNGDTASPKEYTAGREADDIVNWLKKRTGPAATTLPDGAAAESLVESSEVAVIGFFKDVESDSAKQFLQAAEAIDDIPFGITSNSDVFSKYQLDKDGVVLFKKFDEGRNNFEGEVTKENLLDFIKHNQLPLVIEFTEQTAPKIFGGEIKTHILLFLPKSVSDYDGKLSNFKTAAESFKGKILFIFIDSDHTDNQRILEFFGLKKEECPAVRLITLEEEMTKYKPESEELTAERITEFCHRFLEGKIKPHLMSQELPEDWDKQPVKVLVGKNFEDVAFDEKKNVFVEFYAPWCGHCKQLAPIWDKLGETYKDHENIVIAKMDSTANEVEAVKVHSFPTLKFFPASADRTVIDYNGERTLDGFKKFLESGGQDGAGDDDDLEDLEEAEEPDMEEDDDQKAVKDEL
Statin myotox sup – suppression of simvastatin myotoxicity; rescue of ATP level, % at 7.49 µM; 0.78% of 330,000 active; C2C12 myotubes + simvastatin, ATP luminescence, 48 h; scaled: DMSO 0, geranylgeraniol control 100;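 active = mean ATP rescue above about 67%, or every replicate alone reaching that limit, limit read from the data, passing the limit was not always enough; inconclusive = no clear call, values can overlap the other calls; inactive = mean under the limit and some replicate under it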;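 also: myotubes were challenged with 10 µM simvastatin during compound exposure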
DENV2 CPE rescue – DENV2-induced cell death inhibition. DENV2-infected cells, cytopathic effect rescue, plate reader. CPE inhibition, % at 9.99 µM. 1.7% of 350,000 active. AID 651640; in the data active = CPE inhibition above about 20%, passing the limit was not always enough; inconclusive = no clear call, values can overlap the other calls; tested in BHK-21 cells;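 also: 0% = median of neutral control wells and 100% = median of positive control wells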
CFTR F508del cor – correctors of CFTR F508del function in bronchial epithelial cells; CFBE cells, YFP halide quenching; stimulated with forskolin plus potentiator P3; % fluorescence drop versus neutral controls; activity (quench increase), % at 7.58 µM; 0.36% of 350,000 active;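 active = mean added fluorescence quench of at least 8% versus neutral control, with both replicates also reaching 8%; inconclusive = only one of the mean or replicate conditions met; inactive = mean below 8% and not both replicates reaching 8%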;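 also: cells transiently co-express mutant CFTR-F508del with the halide-sensitive YFP; corrector assay measuring rescue of mutant channel to the surface after 24 h compound exposure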
Cneo AK release – Cryptococcus neoformans lysis via adenylate kinase release; C. neoformans lysis, adenylate kinase release luminescence, 4 h; normalised: neutral wells 0, clomiphene wells 100; lysis activity, % at 15 µM; 0.2% of 360,000 active;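 active = mean lysis activity across replicates of at least 80%, whatever share of replicates individually reach that level; inactive = mean lysis activity below 80%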
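Assay system: log-phase C. neoformans yeast / Quantity: yeast cell density of 5 × 10^6 cells/mL / Medium: fresh YPD growth medium / Compound: single dose / Timing: static 4 h at 37 °C with compound, 1 h detection / Measured by: adenylate kinase release luminescence / Read-out: lysis from increased AK signal / Benchmarks: Clomiphene as positive lysis control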
ERp5 inh – inhibitors of human ERp5. inhibition, % at 9.99 µM. AID 651711. ERp5 insulin aggregation, absorbance 650 nm, 90 min. Q15084. 0.05% of 350,000 active;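 active = mean replicate inhibition above about 25%, with every replicate also reaching it, limit read from the data, passing the limit was not always enough; inconclusive = only one of those two criteria met; inactive = neither criterion met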
* hit, by the source's call; ? = inconclusive; / = no result given; ! = a repeat was not active. Only some compounds are listed: those with a hit (about 2.3% of all), similar ones and a draw of the others.

SMILES	PDI turbidity	Statin myotox sup	DENV2 CPE rescue	CFTR F508del cor	Cneo AK release	ERp5 inh
CC1CCN(CCOc2ccc(OCc3ccccc3)cc2)CC1	-1.6	8.7	35.6*	3.0	-3.9	-6.7
Cc1ccc(C(=O)N[C@@H](C)CN2C3=NC[C@H](C(C)C)N3C[C@H]2Cc2ccc(O)cc2)cc1Br	14.9	-7.7	106.2*	-3.3	9.2	-3.1
C#CCOCCOCCOCCNc1nc(N2CCOCC2)nc(N2CCN(C(=O)CCCCCCCCCCNC(=O)[C@@H]([C@H](C)O)n3cc(C)nn3)CC2)n1	5.7	-4.9	2.8	-1.9	0.6	-8.4
Cc1c(Br)c([N+](=O)[O-])nn1C(C)C(=O)N1CCc2ccccc2C1 (stereo not given)	6.7	-0.6	23.6*	0.3	1.8	5.4
C[C@H](CO)N1C[C@H](C)[C@H](CN(C)C(=O)Nc2ccc(C(F)(F)F)cc2)Oc2c(NC(=O)Nc3ccc(F)cc3)cccc2C1=O	/	-9.7	2.3	0.4	1.5	2.3
COc1ccc(C(O)(CCC(C)C)C(CN2CCOCC2)c2ccccc2)cc1 (stereo not given)	9.1	-4.9	-3.8	1.7	0.3	0.8
Cn1c(SCC(=O)N2CCN(C(=O)c3ccco3)CC2)nnc1-c1ccc(NS(C)(=O)=O)cc1	-9.3	97.9*	0.8	0.0	-0.5	3.7
O=C(Nc1ccc(F)cc1)N1CC(=O)N2[C@H](CO)[C@H](c3ccc(C#CC4CC4)cc3)[C@H]2C1	/	/	34.6*	-1.1	/	-2.6
CNC[C@@H]1Oc2ccc(NS(=O)(=O)c3ccc(Cl)cc3)cc2CC(=O)N([C@@H](C)CO)C[C@@H]1C	/	-0.5	40.7*	-1.8	-2.2	-4.5
C[C@H]1CCCCO[C@H](CN(C)S(=O)(=O)c2ccc(Cl)cc2)[C@@H](C)CN([C@@H](C)CO)C(=O)c2cc(NS(=O)(=O)c3cn(C)cn3)ccc2O1	/	/	1.7	4.2	-4.4	-7.0
O=C(C[C@H]1C[C@@H]2c3cc(NC(=O)C4CCOCC4)ccc3O[C@@H]2[C@@H](CO)O1)NCc1ccccc1F	/	-4.3	-3.5	-3.8	0.6	3.3
N#C[C@@H]1[C@@H](c2ccc(C#Cc3ccccc3F)cc2)[C@@H](CO)N1C(=O)C1CCC1	/	-2.9	51.2*	-6.8	-2.3	3.0
COc1ccc(NC(=O)N(C)C[C@H]2Oc3ccc(NC(=O)CCCCCC(=O)Nc4ccccc4N)cc3CC(=O)N([C@H](C)CO)C[C@@H]2C)cc1	/	/	-2.9	0.4	/	3.0
CO[C@H]1CN(C)C(=O)c2cc(NC(C)=O)ccc2OC[C@H](C)N(C(=O)c2ccncc2)C[C@@H]1C	/	-4.6	-14.8	-0.8	-1.0	-3.9
C[C@H](CO)N1C[C@H](C)[C@@H](CN(C)C(=O)Nc2ccc(C(F)(F)F)cc2)OCCCC[C@H](C)Oc2ccc(NC(=O)c3ccccc3)cc2C1=O	/	52.0	14.1	-4.0	-0.9	-4.3
Cc1ccc(C2=NN(S(=O)(=O)c3ccccc3)C(c3ccco3)C2)cc1 (stereo not given)	0.5	-25.9	-1.6	-4.4	-0.5	3.1
COCC(=O)N(C)C[C@H]1Oc2cc(C#CC(C)(C)O)ccc2S(=O)(=O)N([C@@H](C)CO)C[C@@H]1C	/	7.5	-7.6	-1.7	-12.2	47.2*
C[C@H]1CN([C@@H](C)CO)S(=O)(=O)c2ccc(Br)cc2O[C@@H]1CN(C)S(=O)(=O)c1ccccc1F	/	38.0	35.6*!	-0.8	93.7*!	-5.2
Cc1cccc(N2CCN(C(=O)c3cn(C)c(=O)c4c3c3ccccc3n4C)CC2)c1C	0.0	-5.7	0.1	0.9	3.3	-1.6
COc1ccccc1Oc1ccc2c(c1)C(=O)N(c1ccc(O)cc1)C2=O	-6.4	127.5*	/	/	0.5	/
O=C(CC1COc2ccccc2O1)Nc1ccccn1 (stereo not given)	2.2	5.9	/	/	/	/
CC(Sc1nnnn1C1CC1)C(=O)Nc1cccc(S(=O)(=O)N2CCOCC2)c1 (stereo not given)	-0.7	10.3	-4.5	-5.0	-0.6	1.2
COc1ccc(S(=O)(=O)N(CC(C)C)CC(C)C)c2cccnc12	-0.7	154.2*	57.1*	1.1	2.0	-4.4
CCNC(=O)C[C@@H]1CC[C@H]2[C@@H](COC[C@@H](O)CN2S(=O)(=O)c2ccccc2F)O1	/	7.0	23.0*	2.7	95.0*	-5.0
O=C(O)CCC(=O)NNC(=O)CCC1CCCCC1	4.9	/	/	/	/	1.2
SMILES	PDI turbidity	Statin myotox sup	DENV2 CPE rescue	CFTR F508del cor	Cneo AK release	ERp5 inh
C[C@@H]1CN([C@H](C)CO)C(=O)CCCn2nncc2CO[C@@H]1CN(C)C(=O)Nc1ccc(-c2cccs2)cc1	/	-17.5	?	1.8	-1.8	-2.6
COc1ccccc1-c1cnc2c(c1)C(=O)N([C@@H](C)CO)C[C@@H](C)[C@H](CN(C)C(=O)c1cccnc1)O2	-1.8	5.2	-3.5	0.4	89.2*!	0.0
C[C@@H]1CN([C@@H](C)CO)C(=O)c2cccc(NC(=O)Nc3ccc(C(F)(F)F)cc3)c2O[C@H]1CN(C)S(=O)(=O)c1ccc(Cl)cc1	/	-5.0	-6.1	-3.0	-1.0	-3.5
COC(=O)[C@@H](NC(=O)NC(C)CCc1ccccc1)C(C)C (stereo not given in full)	7.1	93.3*	/	/	-0.1	/
CO[C@H]1CN(C)C(=O)c2cc(NC(=O)NC3CCCCC3)ccc2OC[C@@H](C)NC[C@@H]1C	/	-2.3	1.4	-1.1	-1.0	1.4
CC(C)NC(=O)N(C)C[C@@H]1Oc2ccc(NC(=O)Nc3ccc(F)cc3)cc2C(=O)N([C@H](C)CO)C[C@@H]1C	/	-5.0	-1.5	0.6	-0.4	-1.1
COc1cccc(-c2ccc3c(c2)[C@H]2[C@H](CCN2S(=O)(=O)c2ccccc2C)[C@H](CO)N3)c1	/	-1.6	38.6*	0.8	-12.3	-1.7
COc1ccc(S(=O)(=O)N(C)C[C@@H]2OCCCC[C@H](C)Oc3ccc(NS(=O)(=O)c4c(C)noc4C)cc3C(=O)N([C@H](C)CO)C[C@H]2C)cc1	/	/	96.5*	-0.3	-1.3	-2.1
COc1ccc(NC(=O)Cn2nc3n(c2=S)CCC3)cc1	0.1	99.8*	/	/	2.5	/
COc1ccc(S(=O)(=O)N(C)C[C@@H]2Oc3ccc(NC(=O)CCCN(C)C)cc3CC(=O)N([C@H](C)CO)C[C@@H]2C)cc1	/	/	-8.3	-1.6	/	6.0
C[C@H](NC(=O)C[C@@H]1CC[C@H]2[C@@H](COC[C@@H](O)CN2Cc2cc(F)ccc2F)O1)c1ccccc1	/	-4.4	-2.5	0.5	1.3	0.4
Cn1cnnc1SCC(=O)Nc1ccc(S(=O)(=O)N2CCCC2)cc1	2.6	-5.1	4.5	-1.8	-0.8	2.1
Cc1ccc(S(=O)(=O)N(C)C[C@@H]2Oc3ccc(NC(=O)CCN4CCOCC4)cc3C(=O)N([C@H](C)CO)C[C@@H]2C)cc1	/	5.7	-8.1	1.8	-0.1	4.2
Cc1sc2cc3c(c(C(=O)c4ccccc4)[n+]2c1C)-c1cccc2cccc-3c12	/	/	36.4*	/	/	2.1
CCCCn1c(CCc2ccccc2)nc2cc3[nH]c(=O)c(C(C)C)nc3cc21	0.6	118.6*	10.8	-0.5	-0.6	2.8
CCCCCCCC/C=C\CCCCCCCC(=O)O	-1.8	4.1	-2.9	-5.0	/	-7.2
O=C(NC1CCCCC1)N[C@@H]1C=C[C@@H](CC(=O)N2CCOCC2)O[C@H]1CO	/	-13.5	6.4	0.9	0.4	1.8
COc1ccccc1C#Cc1ccc2c(c1)[C@H]1[C@H](CCN1C(=O)c1ccc(F)cc1)[C@@H](CO)N2	/	/	54.0*	2.1	/	0.8
